In general, Cmax refers to the maximum level reached in the sampled fluid or tissue. By Tmax is commonly meant the time from dosing to the highest level.

These results are taken from PMC6349498 (Drug testing and analysis, 2018).

Like-named read-outs stand apart in the source and are kept apart here.

A short description of series [1]: OT stability in human serum. Type of series: in vitro ADME. The settings on record: added to human serum; 4°C or room temperature (23°C); up to 24 hours; LCMS. In a few lines:
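OT and OT-d5 were added to human serum and held at room temperature (~23°C) or 4°C for 24 h. Levels were compared with pre-incubation values. Serum (500 µL) was spiked with OT-d5, acidified with 4% phosphoric acid, then C18 SPE-purified. Quantitation was by HRAM orbitrap LCMS in positive heated ESI targeted SIM mode.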

The next series can be described thus: OT stability in water. The settings on record: spiked 9.9, 24.8, 154 and 385 ng/mL in water; 10°C; up to 5 days; LCMS. Format: physicochemical. In a few lines: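 Water was spiked with OT and OT-d5 at final 9.9, 24.8, 154 and 385 ng/mL and held at 10°C for variable times, matching the urine spikes. OT and OT-d5 levels were quantitated by HRAM orbitrap LCMS (positive heated ESI, targeted SIM). Means and standard deviation were reported.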

The nature of series [2]: OT stability in human urine. Type of series: in vitro ADME. The settings on record: human urine spiked 9.9-385 ng/mL; 10°C; up to 5 days; LCMS.
Series [3] is classed as in vivo, human. In a few lines: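 Healthy male and post-menopausal female volunteers self-dosed intranasally. Male: 100 IU (10 IU/puff, 5 puffs per nostril, alternating), then 20 IU (1 puff per nostril) after one-week washout. Female: 100 IU (50 IU/puff) compounded metered spray. Serum (male), urine and saliva were sampled baseline to 120–240 min and frozen at −80°C. Samples were C18 SPE-extracted with OT-d5 internal standard and analysed by orbitrap targeted SIM (m/z 562.25503); urine was creatinine-adjusted.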

For series [4] the following is noted: plasma from men and non-pregnant women; 60 minute incubation at 37°C; cited from earlier work.
Where [5] appears, read: healthy volunteer, n=1, 100 IU intranasal (OxyLuv), saliva.
The mark [6] stands for this setting: male, human, serum, inhaled or intranasal, 100 IU.

Take OT-leucyl-d3-glycinamide-d2 [OT-d5]: the “change in level compared to pre-incubation level” value in series [1] was less than 15%. For the same compound, the stability in water entry in the series “OT stability in water” was “remained stable”. Moreover, the “stability in urine after the initial drop” value in series [2] is listed as “stayed at those low levels”.
Turning to `CC[C@H](C)[C@@H]1NC(=O)[C@H](Cc2ccc(O)cc2)NC(=O)[C@@H](N)CSSC[C@@H](C(=O)N2CCC[C@H]2C(=O)N[C@@H](CC(C)C)C(=O)NCC(N)=O)NC(=O)[C@H](CC(N)=O)NC(=O)[C@H](CCC(N)=O)NC1=O` [OT, Oxytocin], in series [3] (2 volunteers, 20 IU or 100 IU intranasal, serum, urine, saliva, summary), the “time after the peak at which levels decreased to below detection limits” value lay within 1 to 2 h. In addition, the “time of peak levels in serum, urine and saliva after each dose” value in series [3] (2 volunteers, 20 IU or 100 IU intranasal, summary over matrices) is 15 to 30 min. Moreover, the “time of elimination of saliva OT to levels below LLOD” value in series [3] (after intranasal OT, saliva, LLOD 10 pg/mL) fell in the range of 2 to 3 h. Besides, the “time of peak saliva OT level” value in series [3] (healthy volunteer, n=1, 20 IU intranasal (OxyLuv), saliva) turned out to be 15 min. In addition, in series [3] (setting [5]), the “peak saliva OT level” value was 392,000 pg/mL and the “time of peak saliva OT level” value was found to be 15 min. Also, the “time of decrease of serum OT to baseline” value in series [3] (healthy volunteer, n=1, 100 IU intranasal (OxyLuv), serum) was no more than 60 min. In addition, the “time of peak urine OT excretion” value in series [3] (healthy volunteer, n=1, 100 IU intranasal (OxyLuv), urine) worked out at 30 min. Further, in series [3] (setting [6]), the highest level (Cmax) was 0.08 ng/mL and the Tmax is 15 min. Besides, the “change in level compared to pre-incubation level” value in series [1] is less than 15%. The stability in water entry in “OT stability in water” is given as “remained stable”. Besides, in series [2], the “stability in urine after the initial drop” value was “stayed at those low levels”. The “OT degradation in plasma” value in series [4] was “little or no OT degradation”.
